One block for each molecule: values may come before it.
Key:
MDCK cells [1] = experiment: Actomyosin organization by IF; assay type: cell-based, canine
SGEF = experiment: Yeast two-hybrid screen with full-length human SGEF as bait; assay type: binding; conditions: mouse kidney cDNA library
Scribble = experiment: Coimmunoprecipitation of SGEF constructs with GFP-Scribble, HEK293FT lysates; assay type: binding, Human; conditions: GFP-trap nanobodies, WB
MDCK cells [2] = experiment: Height of MDCK monolayer, confocal XZ; assay type: cell-based, canine; conditions: average, n = 50 cells
Procedure, shortened: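 Confocal XZ sections of confluent control, SGEF-knockdown and rescue MDCK monolayers were acquired on a Leica SP8. Cells were stained for E-cadherin, β-catenin and nuclei, or for F-actin and Hoechst, and monolayer height was measured.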

Dlg1 = experiment: Coimmunoprecipitation of SGEF constructs with GFP-Dlg1, HEK293FT lysates; assay type: binding, Mouse; conditions: GFP-trap nanobodies, WB
Procedure, shortened: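 HEK293FT cells were co-transfected by calcium phosphate; medium was changed at 24 h and cells harvested at 48 h. Lysis was in Tris-HCl pH 7.4, MgCl2, 150 mM NaCl, 1% Triton X-100 and protease inhibitors. Equal protein was incubated with GFP-Trap beads for 1 h at 4°C, washed four times, then immunoblotted with anti-GFP and anti-myc (or anti-His).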

Xenopus embryos = experiment: Junctional localization in gastrula-stage embryos; assay type: in vivo, Xenopus laevis; conditions: live confocal, mNeon-tagged
Procedure, shortened: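 Embryos were microinjected in the animal hemisphere with mRNAs, either at the two-cell stage (each cell twice) or at the four-cell stage (once). They were raised to gastrula stage (10.5–12) and live-imaged by confocal. mNeon-tagged protein was coexpressed with BFP-ZO-1 (tight junction marker) and PLEKHA7-mCherry (adherens junction marker), and the junctional-to-cytosolic intensity ratio was quantified.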

MDCK cells [3] = experiment: Zigzag index of tight junctions; assay type: cell-based, canine
MDCK cells [4] = experiment: Protein levels and junctional localization by WB and IF; assay type: cell-based, canine
Procedure, shortened: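 Total lysates of confluent control, SGEF-knockdown and WT-rescue MDCK cells were immunoblotted, with tubulin as loading control. For immunofluorescence, cells were fixed in 3.7% paraformaldehyde, permeabilised with 0.1% Triton X-100 and imaged by confocal. Afadin enrichment was scored as the tricellular/bicellular junction intensity ratio (≥200 junctions, at least three fields, two experiments; Mann–Whitney U test).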

MDCK cells [5] = experiment: 3D cyst lumen formation in matrigel; assay type: cell-based, canine
RhoG = RhoG activity pulldown; assay type: cell-based, canine; conditions: normalized to total RhoG, three independent experiments
Procedure, shortened: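 Active RhoG was pulled down with GST–ELMO from total lysates of control, SGEF-knockdown and rescue MDCK cells, then immunoblotted with anti-RhoG. Active levels were normalised to total RhoG; mean ± SEM of three independent experiments.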

MDCK cells [6] = experiment: Apical cell area and axial ratio; assay type: cell-based, canine; conditions: major/minor axis aspect ratio
Procedure, shortened: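 Apical cell area and axial ratio were measured in control, SGEF-knockdown and WT-rescue MDCK monolayers from two fields in each of two independent experiments (n = 100 cells for area, n = 150 for axial ratio). Plots show min-to-max spread.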

[7] = tested on: Scribble/SGEF/Dlg1 ternary complex; experiment: Coprecipitation of Scribble with GFP-Dlg1; assay type: binding; conditions: HA-Scribble and GFP-Dlg1 coexpressed, IP anti-GFP, HEK293

Molecule: Cc1ccc2c(c1)C(=O)C1(O)CCN(c3ccccc3)C1=N2 (stereo not drawn) [blebbistatin, reference compound]
relative strength of effect on actomyosin array and stress fibers (MDCK cells [1]; 16 h, blebbistatin vs Y-27632): stronger effect than Y-27632

potential binding partner for SGEF (SGEF): potential binding partner for SGEF
Molecule: Scribble: Scribble polarity protein, 1–1,630

B1: SGEF 1–227: SGEF deletion mutant, binds to Scribble but not to Dlg1 (protein)
chain: MDGESEVDFSSNSITPLWRRRSIPQPHQVLGRSKPRPQSYQSPNGLLITDFPVEDGGTLLAAQIPAQVPTASDSRTVHRSPLLLGAQRRAVANGGTASPEYRAASPRLRRPKSPKLPKAVPGGSPKSPANGAVTLPAPPPPPVLRPPRTPNAPAPCTPEEDLTGLTASPVPSPTANGLAANNDSPGSGSQSGRKAKDPERGLFPGPQKSSSEQKLPLQRLPSQENEL
modifications: left off: myc (inferred from the legends of Figures 1 and 2), end not stated, kept
interaction with Scribble (Scribble): sufficient to interact with Scribble
cell height (MDCK cells [2]; Fig. 9 I): 2.99 ± 0.065 µm
interaction with Dlg1 (Dlg1): did not interact with Dlg1
localization at apical junctional complex (Xenopus embryos): localized efficiently to the AJC

B2: SGEF 1–400: minimum region required to bind Scribble and Dlg1, no catalytic activity (protein)
chain: MDGESEVDFSSNSITPLWRRRSIPQPHQVLGRSKPRPQSYQSPNGLLITDFPVEDGGTLLAAQIPAQVPTASDSRTVHRSPLLLGAQRRAVANGGTASPEYRAASPRLRRPKSPKLPKAVPGGSPKSPANGAVTLPAPPPPPVLRPPRTPNAPAPCTPEEDLTGLTASPVPSPTANGLAANNDSPGSGSQSGRKAKDPERGLFPGPQKSSSEQKLPLQRLPSQENELLENPSVVLSTNSPAALKVGKQQIIPKSLASEIKISKSNNQNVEPHKRLLKVRSMVEGLGGPLGHAGEESEVDNDVDSPGSLRRGLRSTSYRRAVVSGFDFDSPTSSKKKNRMSQPVLKVVMEDKEKFSSLGRIKKKMLKGQGTFDGEENAVLYQNYKEKALDIDSDEESEPKE
modifications: left off: myc (inferred from the legend of Figure 2), end not stated, kept
cell height (MDCK cells [2]; Fig. 9 I): 2.57 ± 0.049 µm
rescue of increased contractility (MDCK cells [1]; myosin II staining, SGEF KD background): able to rescue the increase in contractility
interaction with Dlg1 (Dlg1): able to bind to Dlg1
zigzag index (in words) (MDCK cells [3]; compared with SGEF KD, Fig. 9 J): increased significantly

B3: SGEF WT: full-length SGEF 1–871, RhoG-specific GEF, myc- or mNeon-tagged (protein)
chain: MDGESEVDFSSNSITPLWRRRSIPQPHQVLGRSKPRPQSYQSPNGLLITDFPVEDGGTLLAAQIPAQVPTASDSRTVHRSPLLLGAQRRAVANGGTASPEYRAASPRLRRPKSPKLPKAVPGGSPKSPANGAVTLPAPPPPPVLRPPRTPNAPAPCTPEEDLTGLTASPVPSPTANGLAANNDSPGSGSQSGRKAKDPERGLFPGPQKSSSEQKLPLQRLPSQENELLENPSVVLSTNSPAALKVGKQQIIPKSLASEIKISKSNNQNVEPHKRLLKVRSMVEGLGGPLGHAGEESEVDNDVDSPGSLRRGLRSTSYRRAVVSGFDFDSPTSSKKKNRMSQPVLKVVMEDKEKFSSLGRIKKKMLKGQGTFDGEENAVLYQNYKEKALDIDSDEESEPKEQKSDEKIVIHHKPLRSTWSQLSAVKRKGLSQTVSQEERKRQEAIFEVISSEHSYLLSLEILIRMFKNSKELSDTMTKTERHHLFSNITDVCEASKKFFIELEARHQNNIFIDDISDIVEKHTASTFDPYVKYCTNEVYQQRTLQKLLATNPSFKEVLSRIESHEDCRNLPMISFLILPMQRVTRLPLLMDTICQKTPKDSPKYEVCKRALKEVSKLVRLCNEGARKMERTEMMYTINSQLEFKIKPFPLVSSSRWLVKRGELTAYVEDTVLFSRRTSKQQVYFFLFNDVLIITKKKSEESYNVNDYSLRDQLLVESCDNEELNSSPGKNSSTMLYSRQSSASHLFTLTVLSNHANEKVEMLLGAETQSERARWITALGHSSGKPPADRTSLTQVEIVRSFTAKQPDELSLQVADVVLIYQRVSDGWYEGERLRDGERGWFPMECAKEITCQATIDKNVERMGRLLGLETNV
modifications: left off: myc, end not stated, kept
interaction with Scribble (Scribble): confirmed the interaction
β-catenin and p120-catenin localization at cell–cell junctions (MDCK cells [4]; IF): restored to normal
localization of Scribble and Dlg1 (MDCK cells [4]; IF, rescue of SGEF KD): restored the normal localization of both Scribble and Dlg1
cadherin-6 levels (MDCK cells [4]; WB): restored to normal levels
E-cadherin level and localization (MDCK cells [4]; WB and IF): restored both the proper expression level and localization of E-cadherin
afadin expression levels and localization at AJs (MDCK cells [4]; WB and IF): rescued to normal levels
cell height (MDCK cells [2]; three independent experiments, Fig. 5 I): 5.61 ± 0.16 µm
cysts with a single lumen (MDCK cells [5]; Fig. 10 D, red and dark green bars, CTRL 65%): 36%
cysts with an open lumen (MDCK cells [5]; Fig. 10 D, red and orange bars, CTRL 100%): 77%
E-cadherin expression in cysts (MDCK cells [5]; IF, 3D cysts): restored to normal levels
cysts with multiple open lumens (MDCK cells [5]; matrigel, 4 d): 40%
active RhoG level (RhoG): returned to normal
actomyosin organization at apical junction (MDCK cells [1]; IF, HyVolution): restored the normal apical and basal actomyosin pattern
axial ratio (MDCK cells [6]): could be rescued
interaction with Dlg1 (Dlg1): able to bind efficiently to Dlg1
formation of Scribble/SGEF/Dlg1 ternary complex [7]: Scribble coprecipitated efficiently with Dlg1
zigzag index (MDCK cells [3]; average, 1 = straight line, CTRL 1.24): 1.16
localization at apical junctional complex (Xenopus embryos): localized efficiently to the AJC

B4: SGEF 1–414: N-terminal half of SGEF, ends just before DH-PH domain (protein)
chain: MDGESEVDFSSNSITPLWRRRSIPQPHQVLGRSKPRPQSYQSPNGLLITDFPVEDGGTLLAAQIPAQVPTASDSRTVHRSPLLLGAQRRAVANGGTASPEYRAASPRLRRPKSPKLPKAVPGGSPKSPANGAVTLPAPPPPPVLRPPRTPNAPAPCTPEEDLTGLTASPVPSPTANGLAANNDSPGSGSQSGRKAKDPERGLFPGPQKSSSEQKLPLQRLPSQENELLENPSVVLSTNSPAALKVGKQQIIPKSLASEIKISKSNNQNVEPHKRLLKVRSMVEGLGGPLGHAGEESEVDNDVDSPGSLRRGLRSTSYRRAVVSGFDFDSPTSSKKKNRMSQPVLKVVMEDKEKFSSLGRIKKKMLKGQGTFDGEENAVLYQNYKEKALDIDSDEESEPKEQKSDEKIVIHHKPL
modifications: left off: myc (inferred from the legends of Figures 2 and 3), end not stated, kept
interaction with Dlg1 (Dlg1): interacted efficiently with Dlg1
formation of Scribble/SGEF/Dlg1 ternary complex [7]: minimum SGEF mutant that can mediate the formation of the Scribble/SGEF/Dlg1 complex

From paper PMC6683736 (The Journal of Cell Biology, 2019)
